Source: PubChem (several laboratories)
Compounds with a hit are over-represented: about 3.5% of the library has one in this group of screens.
pPAFAH FP inh – inhibitors of human plasma PAF acetylhydrolase (pPAFAH); Q13093; AID 463082; recombinant pPAFAH, FP-rhodamine probe fluorescence polarization; inhibition, % at 3.39 µM; 1.5% of 330,000 active;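 active means inhibition above the mean inhibition across the screen plus 3 SD, cut at about 25% in these data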;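 further: inhibitors block binding of the rhodamine activity-based probe so polarization drops; 0% = enzyme with DMSO and 100% = wells lacking pPAFAH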
PREPL inh – inhibits the human prolyl oligopeptidase-like enzyme | Q4J6C6 | recombinant PREPL, fluorescence polarization activity-based probe | inhibition, % at 5.96 µM | 0.68% of 320,000 active | AID 2751; in the data active means inhibition above about 43%;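 further: 0% = enzyme with DMSO and 100% = wells lacking enzyme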
Target sequence (Q4J6C6 whole entry, looked up): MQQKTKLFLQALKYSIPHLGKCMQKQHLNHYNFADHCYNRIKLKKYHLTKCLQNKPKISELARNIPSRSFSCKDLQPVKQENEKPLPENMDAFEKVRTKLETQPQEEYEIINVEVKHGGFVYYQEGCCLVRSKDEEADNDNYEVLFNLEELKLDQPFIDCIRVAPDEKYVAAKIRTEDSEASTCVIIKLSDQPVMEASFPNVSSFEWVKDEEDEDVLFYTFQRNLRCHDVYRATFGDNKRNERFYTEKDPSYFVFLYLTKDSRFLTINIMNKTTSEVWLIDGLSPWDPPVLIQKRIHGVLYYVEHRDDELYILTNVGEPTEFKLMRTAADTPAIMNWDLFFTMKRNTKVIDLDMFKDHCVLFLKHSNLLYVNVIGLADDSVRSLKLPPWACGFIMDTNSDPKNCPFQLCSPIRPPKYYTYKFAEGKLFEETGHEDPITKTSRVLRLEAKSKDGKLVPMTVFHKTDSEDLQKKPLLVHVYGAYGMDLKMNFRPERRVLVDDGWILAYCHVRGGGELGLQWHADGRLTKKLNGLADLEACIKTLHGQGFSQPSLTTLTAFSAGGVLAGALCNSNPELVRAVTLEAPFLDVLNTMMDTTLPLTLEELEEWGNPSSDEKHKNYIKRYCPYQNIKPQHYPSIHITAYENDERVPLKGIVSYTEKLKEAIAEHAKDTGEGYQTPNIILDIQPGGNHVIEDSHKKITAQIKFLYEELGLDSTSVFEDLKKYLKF
Apaf-1 inh – human Apaf-1 inhibition. reconstituted apoptosome caspase-3 activity, DEVD-Rh110 fluorescence. inhibition, % at 20 µM. 0.71% of 330,000 active. AID 489030; active means inhibition of at least 40% at 20 µM;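 further: plate controls were DMSO wells for no effect and DEVD-CHO caspase inhibitor wells for full effect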
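System: reconstituted apoptosome with Apaf-1, cytochrome c, caspase-9, procaspase-3, dATP; Signal: Rh110 fluorescence intensity; Schedule: 30 min compound preincubation, 50 min activation, room temperature; Reagent: cytochrome c trigger plus (Z-DEVD)2-Rh110 caspase-3 substrate.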
PAFAH1B2 inh – inhibitors of human PAFAH1B2. recombinant PAFAH1B2, FP-rhodamine activity probe, fluorescence polarization. inhibition, % at 3.39 µM. 1.2% of 340,000 active. AID 492953;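 active means inhibition above the mean of all tested compounds plus 3 SD, cut at about 24% in these data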;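 further: 0% = enzyme with DMSO and 100% = wells lacking PAFAH1B2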
PAFAH1B3 inh – PAFAH1B3 (human) inhibition | Q15102 | recombinant PAFAH1B3, FP-rhodamine probe, fluorescence polarization | inhibition, % at 3.39 µM | 0.28% of 340,000 active | AID 492972;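 active means inhibition above the screen-wide average of all tested compounds plus 3 SD, cut at about 25% in these data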;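 further: 0% = enzyme with DMSO only and 100% = wells lacking PAFAH1B3 protein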
PAFAH2 inh – PAFAH2 (human) inhibition. 0.99% of 340,000 active. inhibition, % at 3.39 µM. AID 492956. Q99487. recombinant PAFAH2, FP-rhodamine activity probe, fluorescence polarization;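 active means inhibition above the mean over all tested compounds plus 3 SD, cut at about 30% in these data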;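 further: inhibitors block probe labeling of enzyme so polarization drops; 0% = enzyme with DMSO and 100% = wells lacking PAFAH2 protein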
Numbers without * were called inactive; nt = not tested or not shown; ! = not active in a repeat.

SMILES | pPAFAH FP inh | PREPL inh | Apaf-1 inh | PAFAH1B2 inh | PAFAH1B3 inh | PAFAH2 inh
COc1cc(OC)cc(C(=O)Nc2ccc(S(=O)(=O)Nc3ccccn3)cc2)c1 | 3 | 6 | 4 | 1 | 7 | -17
CN(C(=O)COC(=O)c1cc(NS(=O)(=O)c2cc([N+](=O)[O-])ccc2Cl)ccc1O)C1CCCCC1 | 10 | -6 | 13 | 26* | 9 | 17
CCN1CCN(CCCNC(=O)c2ccc(/C=C3/Oc4ccccc4N(Cc4cccc(C)c4)C3=O)cc2)CC1 | -8 | -91 | 47* | 2 | -3 | -8
Cc1c(NC(=O)CSc2ccc(Cl)cc2)cccc1-c1nc2ncccc2o1 | 18 | -36 | 8 | 25* | 2 | 0
C[C@@H]1O[C@@H](OC[C@H]2O[C@@H](Oc3cc(O)c4c(=O)cc(-c5ccc(O)c(O)c5)oc4c3)[C@H](O)[C@@H](O)[C@@H]2O)[C@H](O)[C@H](O)[C@H]1O | 15 | 28 | 3 | 75* | 87* | 23
Cc1c(C)c2c(OCC(=O)N[C@@H](CC(C)C)C(=O)O)cc3c(c2oc1=O)CCC(C)(C)O3 | nt | nt | 0 | 44* | -3 | 75*
O=C(N/N=C/c1cc(Br)c(O)c(Br)c1)C1CC1 | 14 | -1 | -7 | 9 | 0 | -8
Cc1cc(NC(=O)CSc2nc3ccccc3c(=O)n2Cc2ccccc2)no1 | 1 | -5 | -8 | 7 | -4 | 0
O=S(=O)(c1ccc(Cl)cc1)N1CCN2CCCC2C1 (centres undefined) | 0 | 4 | -15 | 27* | 5 | 12
O=C1N/C(=N/NC(=O)c2cccc3ccccc23)S/C1=C\c1ccccc1OCc1ccccc1 | nt | nt | nt | 14 | 26* | 10
Cc1ccsc1C=Nc1ccc(O)cc1 | 22 | 24 | 94* | 6 | 22 | 8
Cn1c2ccccc2c(=O)n2c(=O)c3ccccc3cc12 | -3 | 7 | 98* | nt | nt | nt
NC(=O)c1ccc(NC(=O)COC(=O)CCC2CCCCC2)cc1 | 3 | -6 | 6 | 8 | 0 | -2
Cc1ccc(S(=O)(=O)N2CCCCC2)cc1NC(=O)COC(=O)c1ccc2c(c1)OCO2 | 10 | 8 | -5 | 4 | 3 | 15
O=C(O)c1cccc(-c2ccc(/C=c3/sc4nc5ccccc5n4c3=O)o2)c1 | 26* | -5 | -195 | 15 | 26* | 21
CN1CCN(c2nc(-c3ccccn3)nc3ccccc23)CC1 | -3 | 11 | -4 | 0 | 4 | -5
Cn1nc(C(=O)NCCc2ccc(Cl)cc2)c2c1-c1ccccc1S(=O)(=O)C2 | 6 | 17 | 13 | 35* | 0 | 1
CC1(OC(=O)c2cccs2)C(=O)C=C2C=C(c3ccsc3)OC=C2C1=O (centres undefined) | 56* | 6 | -11 | nt | nt | nt
CC1CCN(C(=O)COC(=O)c2ccc(Br)o2)CC1 | 7 | 7 | -4 | 6 | 3 | 7
Cc1cc(C(=O)NCc2ccco2)sc1C | 2 | 13 | 11 | 6 | 9 | -4
O=C(CN1c2cccc3cccc(c23)S1(=O)=O)NC1CCCCC1 | 30* | 4 | -7 | 6 | 0 | 7
Cn1ncc(N=Cc2ccc([N+](=O)[O-])cc2)c1C(=O)Nc1ccccc1 | 2 | -7 | 5 | -2 | 2 | 0
O=C(CCNS(=O)(=O)c1ccccc1)NNC(=O)COc1ccccc1F | 0 | 4 | 4 | 7 | 5 | 1
Cc1cc(C)c(C)c(S(=O)(=O)N2CCC(C(=O)N3CCCC3)CC2)c1C | 3 | 10 | -4 | 1 | 4 | 10
CC(NC(=O)C12CC3CC(CC(C3)C1)C2)C(=O)NN=Cc1ccc([N+](=O)[O-])o1 (centres undefined) | 6 | 27 | 11 | 15 | 1 | -8
SMILES | pPAFAH FP inh | PREPL inh | Apaf-1 inh | PAFAH1B2 inh | PAFAH1B3 inh | PAFAH2 inh
COc1cc2c(cc1OC)C1Cc3ccc(OC)c(OC)c3CN1CC2 (centres undefined) | 0 | 12 | -3 | 2 | -1 | -3
CC(=O)C(=Nc1ccc(Cl)cc1Cl)NNc1cccc(Cl)c1 | 25* | 8 | 15 | -1 | 1 | -7
Cc1cccc(OCC(=O)Nc2nnc(S(=O)(=O)N3CCC(C)CC3)s2)c1 | 1 | 1 | 7 | 27* | 4 | 1
O=C1C(=O)c2ccccc2C(O)=C1c1ccccc1F | 1 | 10 | 4 | 4 | 2 | 5
Cc1cc(C(=O)COC(=O)/C=C/c2cccc(F)c2)c(C)n1C | -1 | 19 | 11 | 4 | 1 | 3
CCOc1ccc(NS(=O)(=O)c2ccc(C(=O)NCCN3CCOCC3)cc2)cc1 | 32* | 2 | 0 | -2 | 4 | -1
Fc1cccc2sc(Nc3nnc(-c4ccccc4)o3)nc12 | 25* | 25 | 9 | 12 | 1 | 33*
C/C(=N\Nc1ccc(Cl)c(C(=O)O)c1)c1ccc[nH]1 | 33* | 7 | -7 | 4 | 17 | 13
Cc1ccc(NC(=O)OCCN2CCN(S(=O)(=O)c3ccc(C)cc3)CCC2=O)cc1 | 11 | 10 | 11 | 29* | 9 | 3
CC1CCc2c(sc(NS(=O)(=O)c3ccccc3)c2C(=O)OC(C)C)C1 (centres undefined) | 25* | 10 | 16 | 3 | -2 | 6
Cc1cc(/C=C2\SC(=S)NC2=O)c(C)n1-c1ccccc1 | 30* | 18 | 11 | nt | nt | nt
O=C(NCC(c1ccco1)N1CCCC1)c1ccc(S(=O)(=O)Nc2ccc(F)cc2)cc1 (centres undefined) | 29* | 13 | 5 | 4 | 8 | 2
NS(=O)(=O)c1ccc(NC(=O)COC(=O)C2CC(=O)N(Cc3ccccc3)C2)cc1 (centres undefined) | 9 | 6 | -14 | 1 | 5 | 3
Cn1cc(C(=O)c2ccccc2C(=O)O)cc1C(=O)C(Cl)(Cl)Cl | 3 | 0 | -5 | -1 | 8 | 1
O=C(O)CCn1c(=O)n(CCC(=O)O)c(=O)n(CCC(=O)O)c1=O | 0 | 5 | -8 | 7 | 7 | -2
Cc1nc2nc[nH]n2c(=O)c1NC(=O)CC12CC3CC(CC(C3)C1)C2 | 3 | -2 | -3 | 25* | 8 | 36*!
Cc1ccc(S(=O)(=O)N2CCN(C(=O)CCC(=O)Nc3ccc(F)cc3F)CC2)cc1 | 4 | 9 | 0 | 10 | 10 | 10
CCC1COCCS(=O)(=O)N1Cc1ccccc1F (centres undefined) | -3 | 15 | 2 | -1 | 2 | -6
CCOc1ccc(CCN2C(=S)N([C@@H](CC(C)C)CN3CCCC3CN3C(=S)NC[C@@H]3Cc3ccc(O)cc3)C[C@@H]2Cc2ccc(O)cc2)cc1 (some centres undefined) | nt | nt | nt | -4 | -13 | -20
COc1ccnc(CSC(N)=Nc2cccc(C(F)(F)F)c2)c1 | 2 | 8 | nt | 2 | 2 | 4
Oc1ccc(N=Nc2ccc3c(c2)OCCO3)c2cccnc12 | 33* | 15 | -4 | 0 | 6 | 0
O=C(CN1CCN(C/C=C/c2ccccc2)CC1)Nc1cc([N+](=O)[O-])ccc1Cl | 4 | 49* | 7 | 6 | 7 | -9
Cc1cc2c(cc1S(=O)(=O)NCc1ccccc1)NC(=O)CO2 | 8 | -7 | 5 | 11 | 0 | 0
CCC(C(=O)N1CCC(C(N)=O)CC1)n1nc(C)n2c(cc3occc32)c1=O (centres undefined) | 6 | -3 | -3 | 1 | 10 | -1
